Test results: ChEMBL document CHEMBL5104202, “Structure-Uptake Relationship Studies of Oxazolidinones in Gram-Negative ESKAPE Pathogens” (J Med Chem, 2022)
Converted amounts (≈) assume the structure as drawn.

Assays:
Pseudomonas aeruginosa [1] = test: Antibacterial activity against efflux pump lacking/recombinant OM pore producing Pseudomonas aeruginosa assessed as inhibition of bacterial growth; assay type: functional, organism-based
Pseudomonas aeruginosa [2] = test: Antibacterial activity against efflux pump lacking/recombinant OM pore producing Pseudomonas aeruginosa incubated for 24 hrs by twofold serial dilution method; assay type: functional
How it was run: (§1)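 MICs by twofold serial dilution in 96-well plates from 10 mM DMSO stocks. Cultures grown in the indicated media; for E. coli, A. baumannii and P. aeruginosa, inducers were 0.1% arabinose, 1% arabinose and 0.1 mM IPTG respectively.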

Klebsiella pneumoniae [3] = test: Antibacterial activity against multidrug resistant Klebsiella pneumoniae ATCC43816 assessed as inhibition of bacterial growth incubated for 24 hrs in MHI medium by twofold serial dilution method; assay type: functional
Acinetobacter baumannii [4] = test: Antibacterial activity against multidrug resistant Acinetobacter baumannii AYE assessed as inhibition of bacterial growth incubated for 24 hrs in M9-MOPS medium by twofold serial dilution method; assay type: functional
Pseudomonas aeruginosa [5] = test: Antibacterial activity against multidrug resistant Pseudomonas aeruginosa BAA 2108 assessed as inhibition of bacterial growth incubated for 24 hrs in M9-MOPS medium by twofold serial dilution method; assay type: functional
Escherichia coli [6] = test: Antibacterial activity against Escherichia coli SQ110 DTC G2032A incubated for 24 hrs by twofold serial dilution method; assay type: functional
How it was run: (§2)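 E. coli SQDTC (TolC-deficient, single rRNA operon) carrying LZD-resistant 23S rRNA substitutions. Compounds come from 10 mM DMSO stocks and are twofold serially diluted in 96-well plates.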

Klebsiella pneumoniae [7] = test: Antibacterial activity against multidrug resistant Klebsiella pneumoniae ATCC43816 assessed as inhibition of bacterial growth incubated for 24 hrs in MHI medium by twofold serial dilution method; conditions: ATCC43816, 24 h
Escherichia coli [8] = test: Antibacterial activity against efflux pump lacking/recombinant OM pore producing Escherichia coli assessed as inhibition of bacterial growth; assay type: functional, organism-based
Escherichia coli [9] = test: Antibacterial activity against efflux pump lacking/recombinant OM pore producing Escherichia coli incubated for 24 hrs by twofold serial dilution method; assay type: functional
How it was run: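 E. coli efflux-knockout/hyperporinated strain grown in M9 medium with 50 mM MOPS (pH 7.2) and 0.2% xylose. OM pore induced with 0.1% arabinose. Compounds come from 10 mM DMSO stocks and are twofold serially diluted in 96-well plates.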

Acinetobacter baumannii [10] = test: Antibacterial activity against efflux pump lacking/recombinant OM pore producing Acinetobacter baumannii assessed as inhibition of bacterial growth; assay type: functional, organism-based
Staphylococcus aureus = test: Antibacterial activity against Staphylococcus aureus ATCC 25923 incubated for 24 hrs by twofold serial dilution method; assay type: functional; how it was run: as §1
Pseudomonas aeruginosa [11] = test: Antibacterial activity against efflux pump lacking Pseudomonas aeruginosa assessed as inhibition of bacterial growth; assay type: functional, organism-based
Escherichia coli [12] = test: Antibacterial activity against recombinant OM pore producing Escherichia coli assessed as inhibition of bacterial growth; assay type: functional, organism-based
Acinetobacter baumannii [13] = test: Antibacterial activity against efflux pump lacking Acinetobacter baumannii assessed as inhibition of bacterial growth; assay type: functional, organism-based
Acinetobacter baumannii [14] = test: Antibacterial activity against wild type Acinetobacter baumannii assessed as inhibition of bacterial growth; assay type: functional, organism-based
Klebsiella aerogenes = test: Antibacterial activity against multidrug resistant Klebsiella aerogenes ATCC13048 assessed as inhibition of bacterial growth incubated for 24 hrs in M9-MOPS medium by twofold serial dilution method; assay type: functional
Acinetobacter baumannii [15] = test: Antibacterial activity against multidrug resistant Acinetobacter baumannii Ab5075 assessed as inhibition of bacterial growth incubated for 24 hrs in M9-MOPS medium by twofold serial dilution method; assay type: functional
Acinetobacter baumannii [16] = test: Antibacterial activity against multidrug resistant Acinetobacter baumannii Ab5075 assessed as inhibition of bacterial growth incubated for 24 hrs in MHI medium by twofold serial dilution method; assay type: functional
Escherichia coli [17] = test: Antibacterial activity against Escherichia coli SQ110 incubated for 24 hrs by twofold serial dilution method; assay type: functional; how it was run: as §1
Klebsiella pneumoniae [18] = test: Antibacterial activity against multidrug resistant Klebsiella pneumoniae ATCC13883 assessed as inhibition of bacterial growth incubated for 24 hrs in M9-MOPS medium by twofold serial dilution method; assay type: functional
Pseudomonas aeruginosa [19] = test: Antibacterial activity against multidrug resistant Pseudomonas aeruginosa BAA 2109 assessed as inhibition of bacterial growth incubated for 24 hrs in MHI medium by twofold serial dilution method; assay type: functional
Acinetobacter baumannii [20] = test: Antibacterial activity against efflux pump lacking/recombinant OM pore producing Acinetobacter baumannii incubated for 24 hrs by twofold serial dilution method; assay type: functional; how it was run: as §1
Pseudomonas aeruginosa [21] = test: Antibacterial activity against multidrug resistant Pseudomonas aeruginosa BAA 2108 assessed as inhibition of bacterial growth incubated for 24 hrs in MHI medium by twofold serial dilution method; assay type: functional
Pseudomonas aeruginosa [22] = test: Antibacterial activity against wild type Pseudomonas aeruginosa assessed as inhibition of bacterial growth; assay type: functional, organism-based
Klebsiella pneumoniae [23] = test: Antibacterial activity against multidrug resistant Klebsiella pneumoniae ATCC43816 assessed as inhibition of bacterial growth incubated for 24 hrs in M9-MOPS medium by twofold serial dilution method; assay type: functional
Escherichia coli [24] = test: Antibacterial activity against wild type Escherichia coli assessed as inhibition of bacterial growth; assay type: functional, organism-based
Escherichia coli [25] = test: Antibacterial activity against efflux pump lacking Escherichia coli assessed as inhibition of bacterial growth; assay type: functional, organism-based
Pseudomonas aeruginosa [26] = test: Antibacterial activity against multidrug resistant Pseudomonas aeruginosa BAA 2109 assessed as inhibition of bacterial growth incubated for 24 hrs in […] medium by twofold serial dilution method; assay type: functional
Klebsiella pneumoniae [27] = test: Antibacterial activity against multidrug resistant Klebsiella pneumoniae ATCC13883 assessed as inhibition of bacterial growth incubated for 24 hrs in MHI medium by twofold serial dilution method; assay type: functional
Acinetobacter baumannii [28] = test: Antibacterial activity against multidrug resistant Acinetobacter baumannii AYE assessed as inhibition of bacterial growth incubated for 24 hrs in MHI medium by twofold serial dilution method; assay type: functional
Pseudomonas aeruginosa [29] = test: Antibacterial activity against recombinant OM pore producing Pseudomonas aeruginosa assessed as inhibition of bacterial growth; assay type: functional, organism-based
Acinetobacter baumannii [30] = test: Antibacterial activity against recombinant OM pore producing Acinetobacter baumannii assessed as inhibition of bacterial growth; assay type: functional, organism-based
Escherichia coli [31] = test: Antibacterial activity against Escherichia coli SQ110 DTC C2610A incubated for 24 hrs by twofold serial dilution method; assay type: functional; how it was run: as §2
Escherichia coli [32] = test: Antibacterial activity against Escherichia coli SQ110 DTC incubated for 24 hrs by twofold serial dilution method; assay type: functional; how it was run: as §1

Compound | IC50 (Pseudomonas aeruginosa [1]) | MIC (Pseudomonas aeruginosa [2]) | MIC (Escherichia coli [6]) | IC50 (Escherichia coli [8]) | MIC (Escherichia coli [9]) | IC50 (Acinetobacter baumannii [10]) | MIC (Staphylococcus aureus) | IC50 (Pseudomonas aeruginosa [11]) | IC50 (Escherichia coli [12]) | IC50 (Acinetobacter baumannii [13]) | IC50 (Acinetobacter baumannii [14]) | MIC (Escherichia coli [17]) | MIC (Acinetobacter baumannii [20]) | IC50 (Pseudomonas aeruginosa [22]) | IC50 (Escherichia coli [24]) | IC50 (Escherichia coli [25]) | IC50 (Pseudomonas aeruginosa [29]) | IC50 (Acinetobacter baumannii [30]) | MIC (Escherichia coli [31]) | MIC (Escherichia coli [32]) | further results
O=C1O[C@@H](CO)CN1c1ccc(-c2cccnc2)c(F)c1 | 6 µM | 6.25 µM | 50 µM (≈ 14.4 µg/mL) | 3200 nM | 25 µM | 4.3 µM | 1.56 µM (≈ 0.45 µg/mL) | 4.7 µM | 14.5 µM | 4.3 µM | 19 µM | > 100 µM | 12.5 µM | > 100 µM | > 100 µM | 2800 nM | 75.3 µM | 19 µM | 25 µM (≈ 7.21 µg/mL) | 12.5 µM (≈ 3.6 µg/mL) | MIC (Klebsiella pneumoniae [3]): > 200 µM; MIC (Acinetobacter baumannii [4]): 100 µM (≈ 28.8 µg/mL); MIC (Pseudomonas aeruginosa [5]): > 200 µM; MIC (Klebsiella pneumoniae [7]): > 200 µM; MIC (Klebsiella aerogenes): 200 µM (≈ 57.7 µg/mL); MIC (Acinetobacter baumannii [15]): 100 µM (≈ 28.8 µg/mL); MIC (Acinetobacter baumannii [16]): > 200 µM; MIC (Klebsiella pneumoniae [18]): 200 µM (≈ 57.7 µg/mL); MIC (Pseudomonas aeruginosa [19]): > 200 µM; MIC (Pseudomonas aeruginosa [21]): > 200 µM; MIC (Klebsiella pneumoniae [23]): > 200 µM; MIC (Pseudomonas aeruginosa [26]): > 200 µM; MIC (Klebsiella pneumoniae [27]): > 200 µM; MIC (Acinetobacter baumannii [28]): > 200 µM
O=C1O[C@@H](CO)CN1c1ccc(-c2cccc(CO)c2)c(F)c1 | 13 µM |  |  | 2000 nM |  | 7.6 µM |  | 15.5 µM | 1.5 µM | 5.4 µM | 45.8 µM |  |  | > 100 µM | 66.9 µM | 1500 nM | > 100 µM | 10.8 µM |  |  | MIC (Klebsiella pneumoniae [3]): > 200 µM; MIC (Acinetobacter baumannii [4]): 200 µM (≈ 63.5 µg/mL); MIC (Pseudomonas aeruginosa [5]): > 200 µM; MIC (Klebsiella pneumoniae [7]): > 200 µM; MIC (Klebsiella aerogenes): > 200 µM; MIC (Acinetobacter baumannii [15]): 200 µM (≈ 63.5 µg/mL); MIC (Acinetobacter baumannii [16]): > 200 µM; MIC (Klebsiella pneumoniae [18]): 200 µM (≈ 63.5 µg/mL); MIC (Pseudomonas aeruginosa [19]): > 200 µM; MIC (Pseudomonas aeruginosa [21]): > 200 µM; MIC (Klebsiella pneumoniae [23]): > 200 µM; MIC (Pseudomonas aeruginosa [26]): > 200 µM; MIC (Klebsiella pneumoniae [27]): > 200 µM; MIC (Acinetobacter baumannii [28]): > 200 µM
O=C(O)c1ccc(-c2ccc(N3C[C@H](CO)OC3=O)cc2F)cc1 | 8.9 µM | > 100 µM | 50 µM (≈ 16.6 µg/mL) | 2600 nM | 12.5 µM | 10.2 µM | 6.25 µM (≈ 2.07 µg/mL) | > 100 µM | > 100 µM | 12.8 µM | > 100 µM | > 100 µM | 50 µM | > 100 µM | > 100 µM | 54000 nM | > 100 µM | 55.5 µM | 25 µM (≈ 8.28 µg/mL) | 25 µM (≈ 8.28 µg/mL) | 
C[n+]1ccc(-c2ccc(-c3ccc(N4C[C@H](CO)OC4=O)cc3F)cc2)cc1 | > 100 µM | 12.5 µM | 25 µM | 500 nM | 12.5 µM | 10.8 µM | 12.5 µM | > 100 µM | 1.7 µM | 64 µM | > 100 µM | > 100 µM | 50 µM | > 100 µM | 15.4 µM | 500 nM | > 100 µM | 10 µM | 12.5 µM | 3.12 µM | MIC (Klebsiella pneumoniae [3]): > 200 µM; MIC (Acinetobacter baumannii [4]): > 200 µM; MIC (Pseudomonas aeruginosa [5]): > 200 µM; MIC (Klebsiella pneumoniae [7]): > 200 µM; MIC (Klebsiella aerogenes): 50 µM; MIC (Acinetobacter baumannii [15]): 200 µM; MIC (Acinetobacter baumannii [16]): > 200 µM; MIC (Klebsiella pneumoniae [18]): 100 µM; MIC (Pseudomonas aeruginosa [19]): > 200 µM; MIC (Pseudomonas aeruginosa [21]): > 200 µM; MIC (Klebsiella pneumoniae [23]): > 200 µM; MIC (Pseudomonas aeruginosa [26]): > 200 µM; MIC (Klebsiella pneumoniae [27]): > 200 µM; MIC (Acinetobacter baumannii [28]): > 200 µM
O=C1O[C@@H](CO)CN1c1ccc(-c2ccc(C(F)(F)F)cc2)c(F)c1 | 1.4 µM | > 100 µM | > 100 µM | 2900 nM | > 100 µM | 3.9 µM | 3.12 µM (≈ 1.11 µg/mL) | 8 µM | 35.3 µM | 8 µM | > 100 µM | 100 µM (≈ 35.5 µg/mL) | 6.25 µM | > 100 µM | 88.8 µM | 4100 nM | > 100 µM | 41.1 µM | > 100 µM | 25 µM (≈ 8.88 µg/mL) | 
